The nature of data set [1]: Change in total alpha-tubulin levels in human QBI293 cells at 1 uM after 4 hrs by ELISA relative to control. The note with it: qbi293, 4 h. (In an ELISA, binding on a coated surface is turned into a signal by an enzyme label.)
The species entered for a further data set is Rattus norvegicus. The experiment in a line: Inhibition of 5-LOX-mediated LTB4 production in arachidonic acid-stimulated RBL1 cells at 10 uM preincubated for 2 hrs followed by A23187 induction for 15 mins by LC/MS/MS analysis relative to control. The method in brief:
(§1)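 RBL-1 cells grown in RPMI/10% FBS, plated 9 × 10⁵ cells/well, held 2 h at 37 °C, then given compound for 2 h (screen at 10 μM, then concentration–response in triplicate). Stimulation was 12 μM A23187 for 15 min. Supernatants were extracted with MeOH/0.01% BHT and LTB₄ quantified by UPLC-MS/MS in negative ion mode.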

Another data set addresses T1, Cyclooxygenase (Rattus norvegicus, UniProt P35355+Q63921).
T1 sequence (P35355 whole entry): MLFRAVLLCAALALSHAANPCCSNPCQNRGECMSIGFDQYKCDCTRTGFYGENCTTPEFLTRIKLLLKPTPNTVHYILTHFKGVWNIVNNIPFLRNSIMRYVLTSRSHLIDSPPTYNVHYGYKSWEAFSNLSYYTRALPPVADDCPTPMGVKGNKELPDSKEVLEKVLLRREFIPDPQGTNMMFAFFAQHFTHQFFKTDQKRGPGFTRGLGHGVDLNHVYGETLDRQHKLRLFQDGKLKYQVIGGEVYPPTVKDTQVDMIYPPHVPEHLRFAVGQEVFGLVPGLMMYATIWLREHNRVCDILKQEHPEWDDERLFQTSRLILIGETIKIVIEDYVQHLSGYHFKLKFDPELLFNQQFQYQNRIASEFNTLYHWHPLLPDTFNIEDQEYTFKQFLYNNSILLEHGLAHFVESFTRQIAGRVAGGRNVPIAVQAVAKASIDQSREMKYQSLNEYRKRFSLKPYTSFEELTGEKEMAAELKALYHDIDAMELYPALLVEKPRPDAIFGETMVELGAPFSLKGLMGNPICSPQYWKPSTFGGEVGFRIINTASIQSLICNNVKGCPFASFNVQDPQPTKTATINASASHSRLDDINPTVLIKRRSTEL
T1 sequence (Q63921 whole entry): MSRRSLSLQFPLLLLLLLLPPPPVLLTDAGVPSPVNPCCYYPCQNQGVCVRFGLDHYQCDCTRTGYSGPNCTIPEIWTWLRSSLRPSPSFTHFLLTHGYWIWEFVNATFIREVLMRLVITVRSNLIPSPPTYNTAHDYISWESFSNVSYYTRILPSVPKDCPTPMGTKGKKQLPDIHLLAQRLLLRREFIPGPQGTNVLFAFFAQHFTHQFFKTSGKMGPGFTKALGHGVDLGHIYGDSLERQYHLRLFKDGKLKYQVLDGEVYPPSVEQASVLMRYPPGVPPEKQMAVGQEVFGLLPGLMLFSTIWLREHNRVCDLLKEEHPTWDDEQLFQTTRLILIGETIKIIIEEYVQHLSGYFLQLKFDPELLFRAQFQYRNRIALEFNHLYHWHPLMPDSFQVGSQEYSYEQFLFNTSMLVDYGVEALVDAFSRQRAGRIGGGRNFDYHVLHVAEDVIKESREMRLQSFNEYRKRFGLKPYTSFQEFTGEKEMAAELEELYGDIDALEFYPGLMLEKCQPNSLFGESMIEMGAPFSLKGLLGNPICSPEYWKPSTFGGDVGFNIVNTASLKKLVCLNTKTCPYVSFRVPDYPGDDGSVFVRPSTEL
Kind of data set: Inhibition of COX-mediated PGD2/PGE2 production in arachidonic acid-stimulated RBL1 cells preincubated for 2 hrs followed by A23187 induction for 15 mins by LC/MS/MS analysis. A digest of the protocol:
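RBL-1 cells in RPMI/10% FBS, 9 × 10⁵ cells/well, held 2 h, then exposed to compound for 2 h at multiple concentrations in triplicate. Stimulation was 12 μM A23187 for 15 min. Eicosanoids were extracted with MeOH/0.01% BHT, and PGD₂ plus PGE₂ measured by UPLC-MS/MS (negative ion, 351 > 315).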

The nature of data set [2]: Inhibition of 5-LOX-mediated LTB4 production in arachidonic acid-stimulated RBL1 cells preincubated for 2 hrs followed by A23187 induction for 15 mins by LC/MS/MS analysis. The note with it: Rattus norvegicus, RBL-1. A digest of the protocol: as §1

By inhibition is commonly meant the drop in the measured response relative to a control, in per cent. Low values mean a weak effect, high ones a strong effect. As usually defined, the IC50 is the concentration needed to halve the response being measured. Lower therefore signals greater potency.

Molecules are shown by their SMILES.

Regarding `COc1ccc(-c2c(Cl)ncn2-c2ccc(Cl)cc2)cc1`, the Activity result in data set [1] is reported as “Non-Toxic”. Also, the inhibition in the data set filed under Rattus norvegicus was < 10%.
On the same counts, the results for `Cc1nc(Cl)n(-c2ccc(Cl)cc2)c1-c1c(F)ccc(F)c1F` are “Non-Toxic” and 58%.
In data set [1], `Cc1nc(Cl)n(-c2ccc(Cl)cc2)c1-c1c(F)ccc(Cl)c1F` returned an FC of 0.5. Moreover, the inhibition in the data set listed under Rattus norvegicus was found to be 54%.
Take `Clc1ccc(-n2cncc2-c2ccccc2)cc1`: in data set [1], the Activity entry is “Non-Toxic”. In the data set filed under Rattus norvegicus, this molecule showed an inhibition of 16%.
In the case of `COc1ccc(F)c(-c2cnc(Cl)n2-c2ccc(Cl)cc2)c1F`, in data set [1], the FC is 0.6. This molecule returned an inhibition in the data set listed under Rattus norvegicus of 68%.
As to `Fc1cc(F)c(-c2cnc(Cl)n2-c2ccc(Cl)cc2)c(F)c1`, the Activity entry in data set [1] was “Non-Toxic”. In the data set filed under Rattus norvegicus, this molecule showed an inhibition of 61%.
Taken in the same sequence, the figures for `Fc1cc(Cl)ccc1-n1cnc(Cl)c1-c1c(F)cccc1F` were “Non-Toxic” and 14%.
Regarding `Clc1ccc(-n2c(Cl)nc(Cl)c2-c2ccccc2)cc1`, the Activity result in data set [1] is reported as “Non-Toxic”. Further, the inhibition in the data set listed under Rattus norvegicus is < 10%.
On the same counts, the results for `Fc1ccc(F)c(-c2c(Cl)ncn2-c2ccc(Cl)cc2)c1` are “Non-Toxic” and 69%.
`Fc1cc(F)c(-c2c(Cl)ncn2-c2ccc(Cl)cc2)c(F)c1`: the Activity result in data set [1] is “Non-Toxic”. Also, the inhibition in the data set filed under Rattus norvegicus was determined as 46%.
Taken in the same sequence, the figures for `Fc1ccc(F)c(-c2cnc(Cl)n2-c2ccc(OC(F)(F)F)cc2)c1F` were “Non-Toxic” and 80%.
On the same counts, the results for `Cc1nc(Cl)c(-c2c(F)cc(F)cc2F)n1-c1ccc(Cl)cc1` are “Non-Toxic” and < 10%.
`Fc1cccc(F)c1-c1cncn1-c1ccc(OC(F)(F)F)cc1`: the Activity entry in data set [1] is “Non-Toxic”. The same molecule returned an inhibition in the data set filed under Rattus norvegicus of 55%.
Take `Cc1cc(F)c(-c2cncn2-c2ccc(Cl)cc2)c(F)c1`: the Activity result in data set [1] is “Non-Toxic”. For the same molecule, the inhibition in the data set listed under Rattus norvegicus worked out at 84%.
On the same counts, the results for `Fc1cccc(F)c1-c1c(Cl)nc(Cl)n1-c1ccccc1Cl` are “Non-Toxic” and 21%.
As to `Cc1cc(F)c(-c2cnc(Cl)n2-c2ccc(Cl)cc2)c(F)c1`, the Activity result in data set [1] was “Non-Toxic”. The molecule further displayed an inhibition in the data set filed under Rattus norvegicus of 73%.
With `Fc1ccc(-c2c(Cl)ncn2-c2ccc(Cl)cc2)cc1`, the Activity result in data set [1] is reported as “Non-Toxic”. The molecule further came in with an inhibition in the data set filed under Rattus norvegicus of 59%.
Regarding `Fc1ccc(F)c(-c2cncn2-c2ccc(OC(F)(F)F)cc2)c1F`, in data set [1], the FC is recorded as 1.2. Also, the inhibition in the data set listed under Rattus norvegicus was determined as 52%.
For the molecule `Cc1ncn(-c2ccc(Cl)cc2)c1-c1c(F)cccc1F`, the Activity result in data set [1] is on record as “Non-Toxic”. This molecule yielded an inhibition in the data set filed under Rattus norvegicus of 44%.
Turning to `COc1ccc(-n2cnc(Cl)c2-c2c(F)cc(F)cc2F)cc1`, the Activity entry in data set [1] is “Non-Toxic”. The molecule further came in with an inhibition in the data set listed under Rattus norvegicus of 86%. Further, the IC50 against Cyclooxygenase was found to be 2.4 µM; in data set [2] it was 9.7 µM.
For `Fc1ccc(F)c(-c2cnc(Cl)n2-c2ccc(Cl)cc2)c1F`, in data set [1], the Activity entry is given as “Non-Toxic”. This molecule also had an inhibition in the data set listed under Rattus norvegicus of 24%.
On the same counts, the results for `Fc1cccc(F)c1-c1cnc(Cl)n1-c1ccccc1Cl` are “Non-Toxic” and 38%.
On the same counts, the results for `Fc1ccc(-c2cnc(Cl)n2-c2ccc(Cl)cc2)cc1` are “Non-Toxic” and 57%.
On to `Clc1ccc(-n2c(-c3ccccc3)cnc2Cl)cc1`, for which the FC in data set [1] is recorded as 1.2. Further, the inhibition in the data set listed under Rattus norvegicus turned out to be 52%.
On to `Fc1cc(F)c(-c2cncn2-c2ccc(Cl)cc2)c(F)c1`, for which, in data set [1], the Activity result is reported as “Non-Toxic”. The inhibition in the data set filed under Rattus norvegicus worked out at 24%.
Taken in the same sequence, the figures for `Fc1cc(F)c(-c2c(Cl)nc(Cl)n2-c2ccc(Cl)cc2)c(F)c1` were “Non-Toxic” and 48%.
`Cc1ncc(-c2c(F)ccc(F)c2F)n1-c1ccc(Cl)cc1`: the FC in data set [1] is reported as 0.9. The same molecule showed an inhibition in the data set listed under Rattus norvegicus of 45%.
As for `Cc1nc(Cl)c(-c2c(F)cc(F)cc2F)n1-c1ccc(Cl)nc1`, the Activity result in data set [1] is reported as “Non-Toxic”. The molecule further registered an inhibition in the data set listed under Rattus norvegicus of 26%.
On the same counts, the results for `Cc1nc(C)n(-c2ccc(Cl)cc2)c1-c1c(F)ccc(Cl)c1F` are “Non-Toxic” and 51%.
With `Cc1nc(Cl)n(-c2ccc(Cl)cc2)c1-c1c(F)cccc1F`, in data set [1], the Activity entry is on record as “Non-Toxic”. The inhibition in the data set listed under Rattus norvegicus is 42%.
On the same counts, the results for `Fc1ccc(F)c(-c2c(Cl)nc(Cl)n2-c2ccc(OC(F)(F)F)cc2)c1F` are “Non-Toxic” and 56%.
Consider `Fc1cc(Cl)ccc1-n1c(-c2c(F)cccc2F)cnc1Cl`, for which the Activity entry in data set [1] is recorded as “Non-Toxic”. The molecule further returned an inhibition in the data set listed under Rattus norvegicus of 49%.
Taken in the same sequence, the figures for `Fc1ccc(F)c(-c2c(Cl)ncn2-c2ccc(OC(F)(F)F)cc2)c1F` were “Non-Toxic” and 85%.
On the same counts, the results for `Fc1cc(-n2c(-c3c(F)ccc(F)c3F)cnc2Cl)ccc1Cl` are “Non-Toxic” and 58%.
Taken in the same sequence, the figures for `Fc1cccc(F)c1-c1cnc(Cl)n1-c1ccc(OC(F)(F)F)cc1` were “Non-Toxic” and 61%.
For `Fc1cccc(F)c1-c1c(Cl)nc(Cl)n1-c1ccc(OC(F)(F)F)cc1`, the Activity result in data set [1] is reported as “Non-Toxic”. Moreover, in the data set filed under Rattus norvegicus, the inhibition was determined as 81%.
On the same counts, the results for `Fc1cccc(F)c1-c1cncn1-c1ccccc1` are “Non-Toxic” and < 10%.
For `COc1ccc(F)c(-c2c(Cl)ncn2-c2ccc(Cl)cc2)c1F`, the FC in data set [1] is recorded as 0.8. The same molecule displayed an inhibition in the data set listed under Rattus norvegicus of 91%.
For `Fc1cccc(F)c1-c1c(Cl)nc(Cl)n1-c1ccc(Cl)cc1`, the Activity result in data set [1] is reported as “Non-Toxic”. The inhibition in the data set listed under Rattus norvegicus stood at 90%.
Taken in the same sequence, the figures for `Fc1cccc(F)c1-c1c(Cl)ncn1-c1ccc(OC(F)(F)F)cc1` were “Non-Toxic” and 78%.
The molecule `Fc1cc(F)c(-c2c(Cl)ncn2-c2ccc(Cl)nc2)c(F)c1` had an FC in data set [1] of 0.8. Also, in the data set listed under Rattus norvegicus, the inhibition was < 10%.
In the case of `Cc1ccc(F)c(-c2c(Cl)ncn2-c2ccc(Cl)cc2)c1F`, in data set [1], the FC is reported as 0.8. Also, the inhibition in the data set filed under Rattus norvegicus amounted to 78%.
Turning to `Fc1cccc(F)c1-c1cncn1-c1ccccc1Cl`, the Activity entry in data set [1] is given as “Non-Toxic”. Further, in the data set listed under Rattus norvegicus, the inhibition was < 10%.
On the same counts, the results for `Fc1cccc(F)c1-c1c(Cl)ncn1-c1ccccc1Cl` are “Non-Toxic” and 56%.
Taken in the same sequence, the figures for `CC(C)Cc1ccc(C(C)C(=O)O)cc1` (configuration not stated) [IBUPROFEN] were “Non-Toxic” and < 10%.
Taken in the same sequence, the figures for `COc1ccc(F)c(-c2cncn2-c2ccc(Cl)cc2)c1F` were “Non-Toxic” and 78%.
As to `COc1ccc(-n2cncc2-c2c(F)cc(F)cc2F)cc1`, the Activity entry in data set [1] is recorded as “Non-Toxic”. In the data set listed under Rattus norvegicus, this molecule showed an inhibition of 25%.
`Fc1ccc(Cl)c(F)c1-c1cnc(Cl)n1-c1ccc(Cl)cc1` came in with an FC in data set [1] of 0.8. Moreover, the inhibition in the data set filed under Rattus norvegicus came out at 88%.
On the same counts, the results for `Cc1cc(F)c(-c2c(Cl)nc(Cl)n2-c2ccc(Cl)cc2)c(F)c1` are 0.7 and 63%.
With `COc1ccc(-c2cncn2-c2ccc(Cl)cc2)cc1`, the Activity entry in data set [1] is “Non-Toxic”. In addition, the inhibition in the data set filed under Rattus norvegicus is < 10%.

These data come from ChEMBL document CHEMBL4014332, “Multitargeted Imidazoles: Potential Therapeutic Leads for Alzheimer's and Other Neurodegenerative Diseases” (J Med Chem, 2017).
